Measurements from ChEMBL document CHEMBL1154414, “In vitro and in vivo activities of T-705 against arenavirus and bunyavirus infections” (Antimicrob Agents Chemother, 2007).

How the values were obtained:
Punta Toro virus [1] = test: Antiviral activity against 5000 PFU Punta Toro virus Adames infected C57BL/6 mouse assessed as animals with detectable virus level in serum at 10 mg/kg, po twice daily administered 24 hrs post viral challenge measured on day 3 of viral infection; format: functional
In short: (§1)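 Mice were infected subcutaneously with PTV and dosed by oral gavage twice daily; 5 per group (10 placebo) were killed on day 3 or 4. Liver homogenate or serum was serially diluted onto triplicate LLC-MK2 monolayers, and CPE was read 6–8 days later. 50% endpoints gave log10 CCID50 per 0.1 g liver or 0.1 ml serum. Detection range was 2.8–9.5; undetectable samples were assigned <2.8.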

Pichinde virus [2] = test: Antiviral activity against Pichinde virus An 4763 infected Syrian golden hamster assessed as mean serum ALT levels at 50 mg/kg, po twice daily for 7 days administered 24 hrs post viral-challenge measured on day 7 of viral infection; format: functional
In short: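 Hamsters were challenged intraperitoneally (bilateral, 65 PFU) and given twice-daily oral gavage doses (0.4% CMC vehicle). Five per group were sacrificed on day 7 and serum was collected. Serum ALT activity was measured by kinetic assay. Three sham-infected animals set the baselines.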

Pichinde virus [3] = test: Antiviral activity against Pichinde virus An 4763 infected Syrian golden hamster assessed as mean viral titer per 0.1 mL of serum at 50 mg/kg, po twice daily for 7 days administered 24 hrs post viral-challenge measured on day 7 of viral infection; format: functional
In short: (§2)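 Hamsters (groups of 15, placebo 25-30) were dosed orally by gavage twice daily (drug suspended in 0.4% CMC) after bilateral intraperitoneal challenge with 65 PFU. Five per group were killed on day 7. Liver homogenate or serum was serially diluted onto triplicate B-SC-1 wells, CPE was read at 6-8 days, and the 50% endpoint was taken. Range was 2.8-9.5 log10 CCID50/0.1 g or 0.1 ml, with undetectable assigned <2.8.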

Pichinde virus [4] = test: Antiviral activity against Pichinde virus An 4763 infected Syrian golden hamster assessed as animals with detectable virus level in liver at 40 mg/kg, po twice daily for 7 days administered 4 hrs before viral-challenge measured on day 7 of viral infection; format: functional
Pichinde virus [5] = test: Antiviral activity against Pichinde virus An 4763 infected Syrian golden hamster assessed as mean viral titer per 0.1 g of liver at 50 mg/kg, po twice daily for 7 days administered 24 hrs post viral-challenge measured on day 7 of viral infection; format: functional; in short: as §2
Punta Toro virus [6] = test: Antiviral activity against Punta Toro virus Adames assessed as inhibition of virus-induced visual cytopathic effect after 3 to 5 days; format: functional, organism-based
In short: (§3)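 Virus in medium with 2% FBS was used at the CCID50 that gave maximal CPE. Half-log drug dilutions (DMSO stock, ≤1% DMSO at the top concentration) were added at infection. EC50 was derived by regression analysis.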

Punta Toro virus [7] = test: Antiviral activity against Punta Toro virus Adames infected Syrian golden hamster assessed as survival at 30 mg/kg, po twice daily for 6 days administered 4 hrs before viral challenge; format: functional
In short: (§4)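 Hamsters (groups of 15, placebo 25-30) were challenged subcutaneously with 50 PFU and dosed twice daily by oral gavage in 0.4% CMC vehicle.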

Punta Toro virus [8] = test: Antiviral activity against 500 PFU Punta Toro virus Adames infected C57BL/6 mouse assessed as mean viral titer per 0.1 g of liver at 10 mg/kg, po twice daily administered 24 hrs post viral challenge measured on day 3 of viral infection; format: functional; in short: as §1
Punta Toro virus [9] = test: Antiviral activity against 50 PFU Punta Toro virus Adames infected C57BL/6 mouse assessed as animals with detectable virus level in liver at 10 mg/kg, po twice daily administered 24 hrs post viral challenge measured on day 3 of viral infection; format: functional
In short: (§5)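 T-705 was suspended in 0.4% carboxymethylcellulose and given by oral gavage twice daily. Mice were infected subcutaneously with PTV. Five mice per group (10 placebo) were sacrificed on day 3 or 4. Liver homogenate or serum was serially diluted onto triplicate LLC-MK2 monolayers, and CPE was read at 6–8 days. The detection limit was 2.8 log10 CCID50 per 0.1 g liver or 0.1 ml serum.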

Punta Toro virus [10] = test: Antiviral activity against 5000 PFU Punta Toro virus Adames infected C57BL/6 mouse assessed as mean viral titer per 0.1 mL of serum at 30 mg/kg, po twice daily administered 24 hrs post viral challenge measured on day 3 of viral infection; format: functional; in short: as §1
Punta Toro virus [11] = test: Antiviral activity against 50 PFU Punta Toro virus Adames infected C57BL/6 mouse assessed as mean serum ALT levels at 10 mg/kg, po twice daily administered 24 hrs post viral challenge measured on day 3 of viral infection; format: functional
In short: (§6)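 Subcutaneous PTV infection was followed by oral gavage twice daily with drug suspended in 0.4% CMC. Serum was collected from 5 sacrificed mice per group (10 placebo) on day 3 or 4. ALT activity was measured by kinetic assay, and sham-infected mice set the baselines.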

Punta Toro virus [12] = test: Antiviral activity against 500 PFU Punta Toro virus Adames infected C57BL/6 mouse assessed as animals with detectable virus level in liver at 30 mg/kg, po twice daily administered 24 hrs post viral challenge measured on day 3 of viral infection; format: functional; in short: as §5
Pichinde virus [13] = test: Antiviral activity against Pichinde virus An 4763 infected Syrian golden hamster assessed as mean viral titer per 0.1 g of liver at 20 mg/kg, po twice daily for 7 days administered 72 hrs post viral-challenge measured on day 7 of viral infection; format: functional; in short: as §2
Punta Toro virus [14] = test: Antiviral activity against 5000 PFU Punta Toro virus Adames infected C57BL/6 mouse assessed as mean serum ALT levels at 30 mg/kg, po twice daily administered 24 hrs post viral challenge measured on day 3 of viral infection; format: functional
In short: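 C57BL/6 mice received subcutaneous PTV, then oral gavage twice daily for 5–7 days. T-705 was given in 0.4% CMC and ribavirin in saline. Five mice per group (10 placebo) were killed on day 3 or 4, and serum was collected. ALT activity was measured by kinetic assay. Three sham-infected mice set baselines.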

[15] = tested on: Sandfly fever Naples virus; test: Antiviral activity against Sandfly fever Naples virus assessed as inhibition of virus-induced visual cytopathic effect after 3 to 5 days; format: functional, organism-based; in short: as §3
Punta Toro virus [16] = test: Antiviral activity against 500 PFU Punta Toro virus Adames infected C57BL/6 mouse assessed as mean serum ALT levels at 10 mg/kg, po twice daily administered 24 hrs post viral challenge measured on day 3 of viral infection; format: functional; in short: as §6
Pichinde virus [17] = test: Antiviral activity against Pichinde virus An 4763 infected Syrian golden hamster assessed as mean viral titer per 0.1 g of liver at 40 mg/kg, po twice daily for 7 days administered 4 hrs before viral-challenge measured on day 7 of viral infection; format: functional; in short: as §2
Punta Toro virus [18] = test: Antiviral activity against Punta Toro virus Adames infected Syrian golden hamster assessed as mean day of death at 30 mg/kg, po twice daily for 6 days administered 4 hrs before viral challenge; format: functional; in short: as §4
Punta Toro virus [19] = test: Antiviral activity against 500 PFU Punta Toro virus Adames infected C57BL/6 mouse assessed as mean viral titer per 0.1 mL of serum at 10 mg/kg, po twice daily administered 24 hrs post viral challenge measured on day 3 of viral infection; format: functional; in short: as §1
Punta Toro virus [20] = test: Antiviral activity against 500 PFU Punta Toro virus Adames infected C57BL/6 mouse assessed as mean viral titer per 0.1 mL of serum at 30 mg/kg, po twice daily administered 24 hrs post viral challenge measured on day 3 of viral infection; format: functional; in short: as §1
Punta Toro virus [21] = test: Antiviral activity against 5000 PFU Punta Toro virus Adames infected C57BL/6 mouse assessed as mean viral titer per 0.1 g of liver at 10 mg/kg, po twice daily administered 24 hrs post viral challenge measured on day 3 of viral infection; format: functional; in short: as §1

NC(=O)c1nc(F)cnc1O [FAVIPIRAVIR]
Activity (Punta Toro virus [1]): 80% | Activity (Pichinde virus [2]): 61 IU/L | log10CCID50 (Pichinde virus [3]): <5.1 | Activity (Pichinde virus [4]): 20% | log10CCID50 (Pichinde virus [5]): 5.7 | EC50 (Punta Toro virus [6]): 191 µM | survival at 30 mg/kg (Punta Toro virus [7]; Punta Toro virus, Adames): 90% | log10CCID50 (Punta Toro virus [8]): <2.8 | Activity (Punta Toro virus [9]): 0% | log10CCID50 (Punta Toro virus [10]): <3.3 | Activity (Punta Toro virus [11]): 3273 IU/L | Activity (Punta Toro virus [12]): 60% | log10CCID50 (Pichinde virus [13]): >8.6 | Activity (Punta Toro virus [14]): 521 IU/L | EC50 [15]: 115 µM | Activity (Punta Toro virus [16]): 3302 IU/L | log10CCID50 (Pichinde virus [17]): <3.2 | Activity (Punta Toro virus [18]): 6 days | log10CCID50 (Punta Toro virus [19]): 7.1 | log10CCID50 (Punta Toro virus [20]): <5.1 | log10CCID50 (Punta Toro virus [21]): <2.9

NC(=O)c1ncn([C@@H]2O[C@H](CO)[C@@H](O)[C@H]2O)n1 [RIBAVIRIN]
Activity (Punta Toro virus [1]): 100% | Activity (Pichinde virus [2]): 26 IU/L | log10CCID50 (Pichinde virus [3]): <3.5 | Activity (Pichinde virus [4]): 20% | log10CCID50 (Pichinde virus [5]): 4.2 | EC50 (Punta Toro virus [6]): 172 µM | Activity (Punta Toro virus [7]): 70% | log10CCID50 (Punta Toro virus [8]): <2.9 | Activity (Punta Toro virus [9]): 40% | log10CCID50 (Punta Toro virus [10]): <4.2 | Activity (Punta Toro virus [11]): 846 IU/L | Activity (Punta Toro virus [12]): 60% | log10CCID50 (Pichinde virus [13]): 6.8 | Activity (Punta Toro virus [14]): 1491 IU/L | EC50 [15]: 90 µM | Activity (Punta Toro virus [16]): 2150 IU/L | log10CCID50 (Pichinde virus [17]): <3.2 | Activity (Punta Toro virus [18]): 13.3 days | log10CCID50 (Punta Toro virus [19]): 6.7 | log10CCID50 (Punta Toro virus [20]): <5 | log10CCID50 (Punta Toro virus [21]): <2.8
